Experimental data collected from several papers.
Protocols differ between the studies behind these lines.
Target: Tyrosine-protein kinase Fgr (FGR, Homo sapiens, UniProt P09769)

CC/C(=N\NC(=O)NCc1cccc(O)c1)c1ccc(O)c(C)c1O
inhibition (enzyme activity; inhibitor; 0.1 µM): 1.1%

CC(C)(O)c1cncc(-c2nc3ccc(F)cc3n2C2CC2)c1
remaining binding (cell-free assay; competition with immobilised ligand; 1 µM): 100%

Cn1c2c(c3ccc(Cl)c(Cl)c31)C(C#N)C1(CCOCC1)NC2=O (stereo not shown)
ΔTm (thermal stability; DSF; 10 µM): 0 °C

CNC(=O)c1cc2c(Oc3ccc(NC(=O)C4(C(=O)Nc5ccc(F)cc5)CC4)cc3)ccnc2cc1OC
inhibition (enzyme activity; inhibitor; radiometric; 1 µM): 79%

O=S(=O)(NC1CCC(c2cc(F)ccc2F)(S(=O)(=O)c2ccc(Cl)cc2)CC1)C(F)(F)F (stereo not shown)
remaining binding (cell-free assay; competition with immobilised ligand; 1 µM): 99%

Cn1c2c(c3ccc(Cl)c(Cl)c31)C(C#N)C(C)(C)NC2=O (stereo not shown)
ΔTm (thermal stability; DSF; 10 µM): 0.1 °C

NS(=O)(=O)c1cc(NC(=O)Cc2ccccc2)ccc1Oc1cccc(Cl)c1
remaining binding (cell-free assay; competition with immobilised ligand; 1 µM): 100%

O=C(Nc1cnn(-c2csc(C(=O)NC3COC3)c2)c1)Nc1ccccc1Cl
remaining activity (enzyme activity; inhibitor; 5 µM): 90%

CS(=O)(=O)c1cc(C2(NC(=O)c3cncc4c3cnn4-c3ccc(F)cc3)CC2)ccn1
remaining binding (cell-free assay; competition with immobilised ligand; 1 µM): 100%

Cn1c2c(Cl)c(Cl)ccc2c2cc[nH]c(=O)c21
ΔTm (thermal stability; DSF; 10 µM): -0.4 °C

O=C1NC(=O)c2cc(Nc3ccc(F)cc3)c(Nc3ccc(F)cc3)cc21
remaining signal (cell-free assay; 0.5 µM): 96.3%

Cn1c2c(Cl)c(Cl)ccc2c2cn[nH]c(=O)c21
ΔTm (thermal stability; DSF; 10 µM): -0.1 °C

COc1cc(-c2cn(C3CCc4c(F)cccc4N(CC(F)(F)F)C3=O)nn2)ccc1-n1cnc(C)c1 (stereo not shown)
remaining binding (cell-free assay; competition with immobilised ligand; 1 µM): 100%

CC(C)(C)c1nc(-c2cccc(NS(=O)(=O)c3c(F)cccc3F)c2F)c(-c2ccnc(N)n2)s1
remaining activity (enzyme activity; inhibitor; radiometric; 1 µM): 60%

CNC(=O)c1cc(Oc2ccc(NC(=O)Nc3ccc(Cl)c(C(F)(F)F)c3)cc2)ccn1
inhibition (enzyme activity; inhibitor; 10 µM): 39%

Cn1c2c(Cl)c(Cl)ccc2c2cc(N)[nH]c(=O)c21
ΔTm (thermal stability; DSF; 10 µM): 0 °C

Nc1ncnc2occ(-c3ccc(NC(=O)Nc4cc(C(F)(F)F)ccc4F)cc3)c12
remaining signal (cell-free assay; inhibitor; 20 µM): 5.2%

Cc1ccc(Nc2nccc(N(C)c3ccc4c(C)n(C)nc4c3)n2)cc1S(N)(=O)=O
remaining signal (cell-free assay; 0.5 µM): 35.8%

CCCOc1ccc(OC)c(F)c1C(=O)c1ccc(C(=O)N[C@@H]2CNC[C@H]2NC(=O)c2ccc3[nH]ncc3c2)cc1
remaining activity (enzyme activity; inhibitor; 10 µM): 65%

CN(C)C(=O)Cn1cc(-c2nc(C3(c4ccc(-c5cnc(N)nc5)cc4)CC3)no2)cn1
remaining binding (cell-free assay; competition with immobilised ligand; 1 µM): 100%

Cc1ccc(C(=O)NCc2ccsc2)cc1C#Cc1cn(C(C)C)c2ncnc(N)c12
activity vs control (enzyme activity; inhibitor; 1 µM): 2%

Cc1sc(C(=O)NC2COC2)cc1-n1cc(NC(=O)Nc2c(F)cccc2Cl)cn1
remaining activity (enzyme activity; inhibitor; 10 µM): 80.2%

COc1cc2ncnc(Nc3ccc(Oc4ccccc4)c(C)c3C)c2cc1OC
inhibition (enzyme activity; inhibitor; 1 µM): 93%

CC1(C)NC(=O)c2[nH]c3c(Cl)c(Cl)ccc3c2C1C#N (stereo not shown)
ΔTm (thermal stability; DSF; 10 µM): 0.2 °C

CC(C)CC(=O)N1CCc2nc(-c3ccc(Br)cc3)nc(N(C)Cc3ccccc3)c2C1
remaining binding (cell-free assay; competition with immobilised ligand; 0.1 µM): 99%

CCN(CC)CCNC(=O)c1c(C)[nH]c(/C=C2\C(=O)Nc3ccc(F)cc32)c1C
inhibition (enzyme activity; inhibitor; 0.3 µM): 77%

C[C@H](NC(=O)c1cnc2n1[C@](C)(Cc1ccc(C#N)cc1)C(=O)N2c1cc(Cl)c(F)c(Cl)c1)C(=O)NC1(c2ccccn2)CC1
remaining binding (cell-free assay; competition with immobilised ligand; 1 µM): 100%

N#CCCc1ccc2c(c1)-c1[nH]c3ccc([N+](=O)[O-])cc3c1CC(=O)N2
remaining signal (cell-free assay; 0.5 µM): 31%
